Converted amounts (≈) assume the structure as drawn.
system: Kluyveromyces marxianus; test: Antifungal activity against Candida kefyr by micro-broth dilution method; assay type: functional; conditions: not given
Summary of the method: (§1)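 MIC80 by broth microdilution in 96-well format following NCCLS. Compounds were dissolved in DMSO, serially diluted in growth medium, inoculated and incubated at 35 °C. The endpoint was the first well with about 80% growth reduction versus the drug-free well. Values are means of three replicate tests.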

| MIC | Structure (SMILES) |
| --- | --- |
| 0.0156 µg/mL (≈ 0.0312 µM) | OC(CN(Cc1cn(Cc2cccc(Cl)c2)nn1)C1CC1)(Cn1cncn1)c1ccc(F)cc1F (centres undefined) |
| 0.0156 µg/mL (≈ 0.0312 µM) | OC(CN(Cc1cn(Cc2ccc(Cl)cc2)nn1)C1CC1)(Cn1cncn1)c1ccc(F)cc1F (centres undefined) |
| 0.0625 µg/mL (≈ 0.115 µM) | OC(CN(Cc1cn(Cc2ccccc2Br)nn1)C1CC1)(Cn1cncn1)c1ccc(F)cc1F (centres undefined) |
| 0.0625 µg/mL (≈ 0.115 µM) | OC(CN(Cc1cn(Cc2cccc(Br)c2)nn1)C1CC1)(Cn1cncn1)c1ccc(F)cc1F (centres undefined) |
| 0.0156 µg/mL (≈ 0.0287 µM) | OC(CN(Cc1cn(Cc2ccc(Br)cc2)nn1)C1CC1)(Cn1cncn1)c1ccc(F)cc1F (centres undefined) |
| 0.25 µg/mL (≈ 0.521 µM) | Cc1ccccc1Cn1cc(CN(CC(O)(Cn2cncn2)c2ccc(F)cc2F)C2CC2)nn1 (centres undefined) |
| 0.0156 µg/mL (≈ 0.0325 µM) | Cc1cccc(Cn2cc(CN(CC(O)(Cn3cncn3)c3ccc(F)cc3F)C3CC3)nn2)c1 (centres undefined) |
| 0.0625 µg/mL (≈ 0.129 µM) | CC(C)N(Cc1cn(Cc2ccccc2F)nn1)CC(O)(Cn1cncn1)c1ccc(F)cc1F (centres undefined) |

system: Trichophyton rubrum; test: Antifungal activity against Trichophyton rubrum by micro-broth dilution method; assay type: functional; conditions: not given; summary of the method: as §1

| MIC | Structure (SMILES) |
| --- | --- |
| 4 µg/mL (≈ 8 µM) | OC(CN(Cc1cn(Cc2cccc(Cl)c2)nn1)C1CC1)(Cn1cncn1)c1ccc(F)cc1F (centres undefined) |
| 2 µg/mL (≈ 4 µM) | OC(CN(Cc1cn(Cc2ccc(Cl)cc2)nn1)C1CC1)(Cn1cncn1)c1ccc(F)cc1F (centres undefined) |
| 2 µg/mL (≈ 3.67 µM) | OC(CN(Cc1cn(Cc2ccccc2Br)nn1)C1CC1)(Cn1cncn1)c1ccc(F)cc1F (centres undefined) |
| 0.25 µg/mL (≈ 0.459 µM) | OC(CN(Cc1cn(Cc2cccc(Br)c2)nn1)C1CC1)(Cn1cncn1)c1ccc(F)cc1F (centres undefined) |
| 1 µg/mL (≈ 1.84 µM) | OC(CN(Cc1cn(Cc2ccc(Br)cc2)nn1)C1CC1)(Cn1cncn1)c1ccc(F)cc1F (centres undefined) |
| 1 µg/mL (≈ 2.09 µM) | Cc1ccccc1Cn1cc(CN(CC(O)(Cn2cncn2)c2ccc(F)cc2F)C2CC2)nn1 (centres undefined) |
| < 0.125 µg/mL | Cc1cccc(Cn2cc(CN(CC(O)(Cn3cncn3)c3ccc(F)cc3F)C3CC3)nn2)c1 (centres undefined) |
| < 0.125 µg/mL | CC(C)N(Cc1cn(Cc2ccccc2F)nn1)CC(O)(Cn1cncn1)c1ccc(F)cc1F (centres undefined) |

system: Cryptococcus neoformans; test: Antifungal activity against Cryptococcus neoformans after 72 hrs by micro-broth dilution method; assay type: functional; conditions: not given
Summary of the method: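 Cryptococcus neoformans tested by NCCLS micro-broth dilution. Compounds were dissolved in DMSO, serially diluted in medium, inoculated and incubated at 35 °C. MIC80 was read at 72 h as the first well showing approximately 80% growth reduction compared with the drug-free well. Values are the mean of three replicate tests.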

| MIC | Structure (SMILES) |
| --- | --- |
| 64 µg/mL (≈ 128 µM) | OC(CN(Cc1cn(Cc2cccc(Cl)c2)nn1)C1CC1)(Cn1cncn1)c1ccc(F)cc1F (centres undefined) |
| 16 µg/mL (≈ 32 µM) | OC(CN(Cc1cn(Cc2ccc(Cl)cc2)nn1)C1CC1)(Cn1cncn1)c1ccc(F)cc1F (centres undefined) |
| 64 µg/mL (≈ 118 µM) | OC(CN(Cc1cn(Cc2ccccc2Br)nn1)C1CC1)(Cn1cncn1)c1ccc(F)cc1F (centres undefined) |
| 0.25 µg/mL (≈ 0.459 µM) | OC(CN(Cc1cn(Cc2cccc(Br)c2)nn1)C1CC1)(Cn1cncn1)c1ccc(F)cc1F (centres undefined) |
| 16 µg/mL (≈ 29.4 µM) | OC(CN(Cc1cn(Cc2ccc(Br)cc2)nn1)C1CC1)(Cn1cncn1)c1ccc(F)cc1F (centres undefined) |
| 0.0625 µg/mL (≈ 0.13 µM) | Cc1ccccc1Cn1cc(CN(CC(O)(Cn2cncn2)c2ccc(F)cc2F)C2CC2)nn1 (centres undefined) |
| 2 µg/mL (≈ 4.17 µM) | Cc1cccc(Cn2cc(CN(CC(O)(Cn3cncn3)c3ccc(F)cc3F)C3CC3)nn2)c1 (centres undefined) |
| 2 µg/mL (≈ 4.12 µM) | CC(C)N(Cc1cn(Cc2ccccc2F)nn1)CC(O)(Cn1cncn1)c1ccc(F)cc1F (centres undefined) |

system: Candida albicans; test: Antifungal activity against Candida albicans SC5314 after 24 hrs by micro-broth dilution method; assay type: functional; conditions: SC5314, 24 h
Summary of the method: (§2)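 Broth microdilution per NCCLS on Candida albicans. Compounds were dissolved in DMSO, serially diluted in growth medium, inoculated and incubated at 35 °C. Growth was read at 24 h, and MIC80 was taken as the first well with about 80% growth reduction relative to the drug-free control. Values are the mean of three replicates.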

| MIC | Structure (SMILES) |
| --- | --- |
| 1 µg/mL (≈ 2 µM) | OC(CN(Cc1cn(Cc2cccc(Cl)c2)nn1)C1CC1)(Cn1cncn1)c1ccc(F)cc1F (centres undefined) |
| 0.25 µg/mL (≈ 0.5 µM) | OC(CN(Cc1cn(Cc2ccc(Cl)cc2)nn1)C1CC1)(Cn1cncn1)c1ccc(F)cc1F (centres undefined) |
| 0.25 µg/mL (≈ 0.459 µM) | OC(CN(Cc1cn(Cc2ccccc2Br)nn1)C1CC1)(Cn1cncn1)c1ccc(F)cc1F (centres undefined) |
| 0.0156 µg/mL (≈ 0.0287 µM) | OC(CN(Cc1cn(Cc2cccc(Br)c2)nn1)C1CC1)(Cn1cncn1)c1ccc(F)cc1F (centres undefined) |
| 0.25 µg/mL (≈ 0.459 µM) | OC(CN(Cc1cn(Cc2ccc(Br)cc2)nn1)C1CC1)(Cn1cncn1)c1ccc(F)cc1F (centres undefined) |
| 0.0625 µg/mL (≈ 0.13 µM) | Cc1ccccc1Cn1cc(CN(CC(O)(Cn2cncn2)c2ccc(F)cc2F)C2CC2)nn1 (centres undefined) |
| 0.5 µg/mL (≈ 1.04 µM) | Cc1cccc(Cn2cc(CN(CC(O)(Cn3cncn3)c3ccc(F)cc3F)C3CC3)nn2)c1 (centres undefined) |
| < 0.125 µg/mL | CC(C)N(Cc1cn(Cc2ccccc2F)nn1)CC(O)(Cn1cncn1)c1ccc(F)cc1F (centres undefined) |

system: Candida parapsilosis; test: Antifungal activity against Candida parapsilosis by micro-broth dilution method; assay type: functional; conditions: Lodderomyces parapsilosis; summary of the method: as §1

| MIC | Structure (SMILES) |
| --- | --- |
| 8 µg/mL (≈ 16 µM) | OC(CN(Cc1cn(Cc2cccc(Cl)c2)nn1)C1CC1)(Cn1cncn1)c1ccc(F)cc1F (centres undefined) |
| 2 µg/mL (≈ 4 µM) | OC(CN(Cc1cn(Cc2ccc(Cl)cc2)nn1)C1CC1)(Cn1cncn1)c1ccc(F)cc1F (centres undefined) |
| 2 µg/mL (≈ 3.67 µM) | OC(CN(Cc1cn(Cc2ccccc2Br)nn1)C1CC1)(Cn1cncn1)c1ccc(F)cc1F (centres undefined) |
| 0.25 µg/mL (≈ 0.459 µM) | OC(CN(Cc1cn(Cc2cccc(Br)c2)nn1)C1CC1)(Cn1cncn1)c1ccc(F)cc1F (centres undefined) |
| 1 µg/mL (≈ 1.84 µM) | OC(CN(Cc1cn(Cc2ccc(Br)cc2)nn1)C1CC1)(Cn1cncn1)c1ccc(F)cc1F (centres undefined) |
| 4 µg/mL (≈ 8.34 µM) | Cc1ccccc1Cn1cc(CN(CC(O)(Cn2cncn2)c2ccc(F)cc2F)C2CC2)nn1 (centres undefined) |
| < 0.125 µg/mL | Cc1cccc(Cn2cc(CN(CC(O)(Cn3cncn3)c3ccc(F)cc3F)C3CC3)nn2)c1 (centres undefined) |
| 0.25 µg/mL (≈ 0.515 µM) | CC(C)N(Cc1cn(Cc2ccccc2F)nn1)CC(O)(Cn1cncn1)c1ccc(F)cc1F (centres undefined) |

system: Candida tropicalis; test: Antifungal activity against Candida tropicalis by micro-broth dilution method; assay type: functional; conditions: not given; summary of the method: as §1

| MIC | Structure (SMILES) |
| --- | --- |
| 4 µg/mL (≈ 8 µM) | OC(CN(Cc1cn(Cc2cccc(Cl)c2)nn1)C1CC1)(Cn1cncn1)c1ccc(F)cc1F (centres undefined) |
| 0.5 µg/mL (≈ 1 µM) | OC(CN(Cc1cn(Cc2ccc(Cl)cc2)nn1)C1CC1)(Cn1cncn1)c1ccc(F)cc1F (centres undefined) |
| 2 µg/mL (≈ 3.67 µM) | OC(CN(Cc1cn(Cc2ccccc2Br)nn1)C1CC1)(Cn1cncn1)c1ccc(F)cc1F (centres undefined) |
| 4 µg/mL (≈ 7.35 µM) | OC(CN(Cc1cn(Cc2cccc(Br)c2)nn1)C1CC1)(Cn1cncn1)c1ccc(F)cc1F (centres undefined) |
| 0.5 µg/mL (≈ 0.918 µM) | OC(CN(Cc1cn(Cc2ccc(Br)cc2)nn1)C1CC1)(Cn1cncn1)c1ccc(F)cc1F (centres undefined) |
| 4 µg/mL (≈ 8.34 µM) | Cc1ccccc1Cn1cc(CN(CC(O)(Cn2cncn2)c2ccc(F)cc2F)C2CC2)nn1 (centres undefined) |
| < 0.125 µg/mL | Cc1cccc(Cn2cc(CN(CC(O)(Cn3cncn3)c3ccc(F)cc3F)C3CC3)nn2)c1 (centres undefined) |
| < 0.125 µg/mL | CC(C)N(Cc1cn(Cc2ccccc2F)nn1)CC(O)(Cn1cncn1)c1ccc(F)cc1F (centres undefined) |

system: Candida albicans; test: Antifungal activity against Candida albicans Y0109 after 24 hrs by micro-broth dilution method; assay type: functional; conditions: Y0109, 24 h; summary of the method: as §2

| MIC | Structure (SMILES) |
| --- | --- |
| 0.0156 µg/mL (≈ 0.0312 µM) | OC(CN(Cc1cn(Cc2cccc(Cl)c2)nn1)C1CC1)(Cn1cncn1)c1ccc(F)cc1F (centres undefined) |
| 0.25 µg/mL (≈ 0.5 µM) | OC(CN(Cc1cn(Cc2ccc(Cl)cc2)nn1)C1CC1)(Cn1cncn1)c1ccc(F)cc1F (centres undefined) |
| 16 µg/mL (≈ 29.4 µM) | OC(CN(Cc1cn(Cc2ccccc2Br)nn1)C1CC1)(Cn1cncn1)c1ccc(F)cc1F (centres undefined) |
| 0.0156 µg/mL (≈ 0.0287 µM) | OC(CN(Cc1cn(Cc2cccc(Br)c2)nn1)C1CC1)(Cn1cncn1)c1ccc(F)cc1F (centres undefined) |
| 0.0156 µg/mL (≈ 0.0287 µM) | OC(CN(Cc1cn(Cc2ccc(Br)cc2)nn1)C1CC1)(Cn1cncn1)c1ccc(F)cc1F (centres undefined) |
| 0.0156 µg/mL (≈ 0.0325 µM) | Cc1ccccc1Cn1cc(CN(CC(O)(Cn2cncn2)c2ccc(F)cc2F)C2CC2)nn1 (centres undefined) |
| 0.0156 µg/mL (≈ 0.0325 µM) | Cc1cccc(Cn2cc(CN(CC(O)(Cn3cncn3)c3ccc(F)cc3F)C3CC3)nn2)c1 (centres undefined) |
| 0.0156 µg/mL (≈ 0.0321 µM) | CC(C)N(Cc1cn(Cc2ccccc2F)nn1)CC(O)(Cn1cncn1)c1ccc(F)cc1F (centres undefined) |

system: Aspergillus fumigatus; test: Antifungal activity against Aspergillus fumigatus by micro-broth dilution method; assay type: functional; conditions: not given; summary of the method: as §1

| MIC | Structure (SMILES) |
| --- | --- |
| > 64 µg/mL | OC(CN(Cc1cn(Cc2cccc(Cl)c2)nn1)C1CC1)(Cn1cncn1)c1ccc(F)cc1F (centres undefined) |
| > 64 µg/mL | OC(CN(Cc1cn(Cc2ccc(Cl)cc2)nn1)C1CC1)(Cn1cncn1)c1ccc(F)cc1F (centres undefined) |
| > 64 µg/mL | OC(CN(Cc1cn(Cc2ccccc2Br)nn1)C1CC1)(Cn1cncn1)c1ccc(F)cc1F (centres undefined) |
| > 64 µg/mL | OC(CN(Cc1cn(Cc2cccc(Br)c2)nn1)C1CC1)(Cn1cncn1)c1ccc(F)cc1F (centres undefined) |
| > 64 µg/mL | OC(CN(Cc1cn(Cc2ccc(Br)cc2)nn1)C1CC1)(Cn1cncn1)c1ccc(F)cc1F (centres undefined) |
| > 64 µg/mL | Cc1ccccc1Cn1cc(CN(CC(O)(Cn2cncn2)c2ccc(F)cc2F)C2CC2)nn1 (centres undefined) |
| 64 µg/mL (≈ 133 µM) | Cc1cccc(Cn2cc(CN(CC(O)(Cn3cncn3)c3ccc(F)cc3F)C3CC3)nn2)c1 (centres undefined) |
| > 64 µg/mL | CC(C)N(Cc1cn(Cc2ccccc2F)nn1)CC(O)(Cn1cncn1)c1ccc(F)cc1F (centres undefined) |
